Results from ChEMBL document CHEMBL1268908, “Design, synthesis, radiolabeling, and in vivo evaluation of carbon-11 labeled N-[2-[4-(3-cyanopyridin-2-yl)piperazin-1-yl]ethyl]-3-methoxybenzamide, a potential positron emission tomography tracer for the dopamine D(4) receptors” (J Med Chem, 2010).
Active and inactive are the calls of the source. The rule behind the calls is not given here.

Assays:
[1] = target: Sigma non-opioid intracellular receptor 1 (Homo sapiens) (UniProt Q99720); assay: Displacement of [3H](+)-pentazocine from human sigma 1 receptor expressed in MCF7 cells at 1 uM after 180 mins by scintillation counting; type: cell-based
Outline: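 Membranes from MCF-7 cells stably expressing cloned human σ1 receptor, 0.01–0.05 mg/mL protein, in 50 mM Tris pH 8.0. Incubated 180 min at 37 °C with shaking with 1 nM [3H]-(+)-pentazocine and 1 μM compound; BD1063 defined nonspecific binding. Filtered on PEI-treated GF/C, washed with ice-cold buffer, scintillation counted; triplicates, 3–4 experiments.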

[2] = Lipophilicity, log P of the compound; type: physicochemical; settings: octanol/water
D(4) dopamine receptor = target: T1, D(4) dopamine receptor (Rattus norvegicus, UniProt P30729); assay: Displacement of [3H]MSP from rat dopamine D4 receptor expressed in HEK293 cells after 90 mins by scintillation counting; type: cell-based
T1 sequence (P30729 whole entry): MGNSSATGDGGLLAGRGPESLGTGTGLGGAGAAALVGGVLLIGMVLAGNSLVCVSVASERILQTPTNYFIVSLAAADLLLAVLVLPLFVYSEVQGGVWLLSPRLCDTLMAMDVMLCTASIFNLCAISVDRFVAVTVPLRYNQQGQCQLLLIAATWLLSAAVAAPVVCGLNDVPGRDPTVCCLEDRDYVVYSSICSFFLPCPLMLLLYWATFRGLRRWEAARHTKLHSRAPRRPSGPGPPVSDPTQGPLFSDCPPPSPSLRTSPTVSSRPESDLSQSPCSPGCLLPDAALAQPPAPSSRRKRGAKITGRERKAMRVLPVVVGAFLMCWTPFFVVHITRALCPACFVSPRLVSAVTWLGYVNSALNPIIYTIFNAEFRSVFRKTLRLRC
Outline: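 Competition binding on fresh membranes from HEK293 cells stably expressing rat D4 receptor, with about […] [3H]methylspiperone for 90 min at 25 °C in 50 mM Tris pH 7.4; (+)-butaclamol defined nonspecific binding. Filtered and scintillation counted. IC50 converted to Ki by Cheng–Prusoff; triplicates, 3–4 experiments.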

[3] = Dissociation constant, pKa of the compound; type: physicochemical
[4] = target: D(2) dopamine receptor (Rattus norvegicus) (UniProt P61169); assay: Displacement of [3H]MSP from rat dopamine D2L receptor expressed in HEK293 cells at 1 uM after 90 mins by scintillation counting; type: cell-based
Outline: (§1)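 HEK293 membranes stably expressing rat D2 or human 5-HT1A, 5-HT2A or 5-HT2C receptors, used fresh. Incubated 90 min at 25 °C in 50 mM Tris pH 7.4 with about […] radioligand and 1 μM compound (DMSO or DMF stock diluted ≥1:1000). Nonspecific binding defined by (+)-butaclamol for D2, NAN-190 for 5-HT1A and mianserin for 5-HT2A/2C. PEI-GF/C filtration, scintillation count; % displacement from triplicates, 3–4 repeats.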

[5] = Distribution coefficient, log D of the compound at pH 7.4; type: physicochemical; settings: octanol/water
[6] = target: T2, 5-hydroxytryptamine receptor 2C (Homo sapiens) (UniProt P28335); assay: Displacement of [3H]mesulergine from human 5HT2C receptor expressed in HEK293 cells at 1 uM after 90 mins by scintillation counting; type: cell-based; outline: as §1
T2 sequence (whole entry): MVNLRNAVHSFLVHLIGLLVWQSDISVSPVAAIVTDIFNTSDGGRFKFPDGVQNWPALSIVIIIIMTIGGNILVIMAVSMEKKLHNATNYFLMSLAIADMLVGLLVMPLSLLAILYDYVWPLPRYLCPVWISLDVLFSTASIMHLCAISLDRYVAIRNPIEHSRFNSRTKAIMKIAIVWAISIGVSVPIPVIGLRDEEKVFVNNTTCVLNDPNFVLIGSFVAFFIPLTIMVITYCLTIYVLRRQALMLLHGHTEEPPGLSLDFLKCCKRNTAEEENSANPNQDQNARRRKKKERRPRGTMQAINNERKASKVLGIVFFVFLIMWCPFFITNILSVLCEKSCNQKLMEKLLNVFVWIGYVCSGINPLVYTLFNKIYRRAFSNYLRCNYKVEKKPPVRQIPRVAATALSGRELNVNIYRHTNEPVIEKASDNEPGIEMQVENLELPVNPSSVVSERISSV

[7] = Drug level in CD1 mouse brain at 10 mg/kg, ip after 30 mins; type: ADME, organism-based; set-up: dose 10 mg/kg, route intraperitoneal; settings: read-out: Drug uptake
[8] = target: T3, 5-hydroxytryptamine receptor 1A (Homo sapiens) (UniProt P08908); assay: Displacement of [3H]MPPF from human 5HT1A receptor expressed in HEK293 cells at 1 uM after 90 mins by scintillation counting; type: cell-based; outline: as §1
T3 sequence (whole entry): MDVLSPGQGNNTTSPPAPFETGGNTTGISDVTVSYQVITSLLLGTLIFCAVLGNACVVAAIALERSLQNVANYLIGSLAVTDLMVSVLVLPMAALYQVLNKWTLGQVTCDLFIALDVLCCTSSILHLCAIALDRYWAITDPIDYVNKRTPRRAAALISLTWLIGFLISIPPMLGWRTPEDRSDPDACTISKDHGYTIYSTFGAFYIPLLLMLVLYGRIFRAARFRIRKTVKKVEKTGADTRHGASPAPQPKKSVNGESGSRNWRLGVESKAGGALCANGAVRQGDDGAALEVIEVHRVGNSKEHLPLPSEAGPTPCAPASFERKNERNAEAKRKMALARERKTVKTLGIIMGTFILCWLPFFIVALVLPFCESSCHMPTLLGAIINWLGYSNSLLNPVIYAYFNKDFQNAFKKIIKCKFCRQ

[9] = target: D(3) dopamine receptor (Homo sapiens) (UniProt P35462); assay: Displacement of [3H]MSP from human dopamine D3 receptor expressed in CHO-K1 cells at 1 uM after 90 mins by scintillation counting; type: cell-based
Outline: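 Frozen CHO-K1 membranes carrying human D3 receptor, incubated with about […] [3H]methylspiperone and 1 μM compound for 90 min at 25 °C in 50 mM Tris pH 7.4. Nonspecific binding defined with 5 μM 7-OH-DPAT. Filtered on PEI-treated GF/C and scintillation counted; triplicate points, experiment repeated 3–4 times.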

[10] = target: Cannabinoid receptor 1 (Rattus norvegicus) (UniProt P20272); assay: Displacement of [3H]CP55940 from CB1 receptor in rat brain at 1 uM after 180 mins by scintillation counting
Plasma = assay: Drug level in CD1 mouse plasma at 10 mg/kg, ip after 30 to 60 mins; type: ADME, organism-based; set-up: dose 10 mg/kg, route intraperitoneal; settings: in vivo
Outline: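 Male CD1 mice, 25–30 g, given 10 mg/kg ip in ethanol/PEG 40/saline (10:40:50). Killed at 15–240 min. Plasma (0.2 mL) alkalinised and extracted into dichloromethane with a 1-(2-thiazolyl)piperazine internal standard, then run on gradient reversed-phase HPLC-UV at 264 nm; quantification limit about 100 ng/mL. Mean ± SD, n = 3.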

[11] = target: T4, D(4) dopamine receptor (Rattus norvegicus) (UniProt P30729); assay: Agonist activity at rat dopamine D4 receptor expressed in HEK293 cells assessed as decrease in forskolin-stimulated levels of cAMP accumulation up to 10 uM; type: functional, cell-based
T4 sequence (whole entry): T1 sequence (P30729 whole entry)

[12] = Drug level in CD1 mouse plasma at 10 mg/kg, ip after 30 mins; type: ADME, organism-based; set-up: dose 10 mg/kg, route intraperitoneal; settings: read-out: Drug uptake
[13] = target: 5-hydroxytryptamine receptor 2A (Homo sapiens) (UniProt P28223); assay: Displacement of [3H]MSP from human 5HT2A receptor expressed in HEK293 cells at 1 uM after 90 mins by scintillation counting; type: cell-based; outline: as §1
[14] = Drug level in CD1 mouse brain at 10 mg/kg, ip after 15 mins; type: ADME, organism-based; set-up: dose 10 mg/kg, route intraperitoneal; settings: read-out: Drug uptake
[15] = Drug level in CD1 mouse plasma at 10 mg/kg, ip after 15 mins; type: ADME, organism-based; set-up: dose 10 mg/kg, route intraperitoneal; settings: read-out: Drug uptake

Sequence of D(2) dopamine receptor (Rattus norvegicus) (P61169 whole entry): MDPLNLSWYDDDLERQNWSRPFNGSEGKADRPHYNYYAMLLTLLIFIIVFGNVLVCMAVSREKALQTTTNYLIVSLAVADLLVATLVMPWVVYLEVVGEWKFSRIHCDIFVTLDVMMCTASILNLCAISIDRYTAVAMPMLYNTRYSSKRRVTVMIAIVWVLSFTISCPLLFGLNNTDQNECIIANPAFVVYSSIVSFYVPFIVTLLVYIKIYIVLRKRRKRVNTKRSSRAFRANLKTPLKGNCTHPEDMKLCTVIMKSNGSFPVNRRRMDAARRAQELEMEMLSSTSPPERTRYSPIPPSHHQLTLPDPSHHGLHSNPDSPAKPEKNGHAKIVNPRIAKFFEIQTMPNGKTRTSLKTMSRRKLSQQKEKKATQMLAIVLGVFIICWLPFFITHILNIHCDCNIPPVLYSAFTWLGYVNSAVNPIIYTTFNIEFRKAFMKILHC
Sequence of Sigma non-opioid intracellular receptor 1 (Homo sapiens) (Q99720 whole entry): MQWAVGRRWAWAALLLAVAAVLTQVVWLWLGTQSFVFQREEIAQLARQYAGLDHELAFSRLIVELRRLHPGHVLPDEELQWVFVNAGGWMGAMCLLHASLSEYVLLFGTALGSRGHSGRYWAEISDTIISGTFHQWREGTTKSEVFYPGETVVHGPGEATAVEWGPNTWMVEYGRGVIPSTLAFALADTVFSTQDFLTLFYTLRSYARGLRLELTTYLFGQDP
Sequence of Cannabinoid receptor 1 (Rattus norvegicus) (P20272 whole entry): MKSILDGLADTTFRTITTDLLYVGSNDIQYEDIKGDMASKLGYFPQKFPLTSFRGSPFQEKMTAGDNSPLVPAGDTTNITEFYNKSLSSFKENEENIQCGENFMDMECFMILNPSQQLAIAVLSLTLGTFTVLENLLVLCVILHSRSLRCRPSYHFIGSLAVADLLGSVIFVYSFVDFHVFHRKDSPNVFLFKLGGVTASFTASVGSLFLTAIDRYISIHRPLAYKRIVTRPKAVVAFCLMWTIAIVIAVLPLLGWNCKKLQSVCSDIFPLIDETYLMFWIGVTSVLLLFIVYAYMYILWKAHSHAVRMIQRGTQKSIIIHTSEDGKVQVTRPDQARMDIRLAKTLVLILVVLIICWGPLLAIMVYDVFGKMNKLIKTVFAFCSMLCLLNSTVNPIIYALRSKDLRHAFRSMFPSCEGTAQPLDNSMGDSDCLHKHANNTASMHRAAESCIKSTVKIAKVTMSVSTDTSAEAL
Sequence of 5-hydroxytryptamine receptor 2A (Homo sapiens) (P28223 whole entry): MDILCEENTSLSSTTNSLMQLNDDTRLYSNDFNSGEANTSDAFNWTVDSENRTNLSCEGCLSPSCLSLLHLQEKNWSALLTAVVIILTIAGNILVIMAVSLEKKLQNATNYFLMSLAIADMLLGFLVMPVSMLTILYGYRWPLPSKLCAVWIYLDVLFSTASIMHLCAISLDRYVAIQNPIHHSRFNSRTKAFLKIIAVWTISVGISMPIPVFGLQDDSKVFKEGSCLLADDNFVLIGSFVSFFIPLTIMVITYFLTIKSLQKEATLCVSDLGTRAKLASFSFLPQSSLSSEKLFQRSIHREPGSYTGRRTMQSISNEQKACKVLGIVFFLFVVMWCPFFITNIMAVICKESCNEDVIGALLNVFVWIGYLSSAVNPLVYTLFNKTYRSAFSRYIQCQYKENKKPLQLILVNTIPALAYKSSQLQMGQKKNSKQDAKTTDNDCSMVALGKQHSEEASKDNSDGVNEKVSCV
Sequence of D(3) dopamine receptor (Homo sapiens) (P35462 whole entry): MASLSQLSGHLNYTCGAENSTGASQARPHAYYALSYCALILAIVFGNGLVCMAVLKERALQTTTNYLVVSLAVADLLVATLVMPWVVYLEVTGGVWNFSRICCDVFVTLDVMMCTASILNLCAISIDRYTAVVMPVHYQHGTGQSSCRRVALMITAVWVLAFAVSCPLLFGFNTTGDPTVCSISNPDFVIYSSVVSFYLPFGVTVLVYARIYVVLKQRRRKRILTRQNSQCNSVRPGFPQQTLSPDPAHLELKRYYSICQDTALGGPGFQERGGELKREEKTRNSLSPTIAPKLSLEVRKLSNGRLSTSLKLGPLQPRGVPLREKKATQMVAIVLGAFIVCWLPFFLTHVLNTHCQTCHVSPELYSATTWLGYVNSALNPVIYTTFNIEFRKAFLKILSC

Row | Activity [1] [%] | logP [2] | Ki (D(4) dopamine receptor) [nM] | pKa [3] | Activity [4] [%] | Compound | other results
1 | 4.6 | 3.07 | 32.7 | 6.43 | 0 | N#Cc1ccc(N2CCN(CCNC(=O)c3ccc(F)cc3)CC2)cc1 | –
2 | 21 | – | 2.64 | 6.31 | 29 | Cc1ccc(N2CCN(CCNC(=O)c3ccc(F)cc3)CC2)cc1 | –
3 | 21 | 3.79 | 0.34 | 6.43 | 89 | O=C(NCCN1CCN(c2noc3ccccc23)CC1)c1ccc(F)cc1 | logD [5]: 3.75
4 | 29 | 3.75 | 1.76 | 6.46 | 48 | O=C(NCCN1CCN(c2ccc(Cl)cc2)CC1)c1ccc(F)cc1 | –
5 | 33 | 3.42 | 2.92 | 6.58 | 43 | O=C(NCCN1CCN(c2ccc(Cl)cn2)CC1)c1ccc(F)cc1 | –
6 | 22 | – | 4.97 | 6.19 | 7.8 | COc1cccc(C(=O)NCCN2CCN(c3ccc(Cl)cc3)CC2)c1 | –

Continued, compound first:

Row | Compound | Activity [1] [%] | logP [2] | Ki (D(4) dopamine receptor) [nM] | pKa [3] | Activity [4] [%] | other results
7 | COc1cccc(C(=O)NCCN2CCN(c3noc4ccccc34)CC2)c1 | 13 | – | 1.93 | 6.24 | 84 | –
8 | COc1cccc(C(=O)NCCN2CCN(c3ccc(Cl)cn3)CC2)c1 | 15 | 3.29 | – | 6.45 | – | –
9 | COc1cccc(C(=O)NCCN2CCN(c3ccc(C)cc3)CC2)c1 | 7.2 | – | – | 6.46 | – | logD [5]: 2.78
10 | COc1cccc(C(=O)NCCN2CCN(c3ncccc3C#N)CC2)c1 | 8.3 | 2.55 | 1.52 | 6.71 | 4.4 | Activity [6]: 3.2%; concentration at 0.5 h [7]: 140 ng/g; Activity [8]: 9.3%; Activity [9]: 5.1%; Activity [10]: 6.5%; Drug uptake (Plasma): 0.1 µg/mL; Activity [11]: Active; concentration at 0.5 h [12]: 370 ng/mL; Activity [13]: 24%
11 | N#Cc1cccnc1N1CCN(CCNC(=O)c2ccc(F)cc2)CC1 | 1 | 2.37 | 0.93 | 6.4 | 32 | Activity [6]: 0%; concentration at 0.25 h [14]: 470 ng/g; Activity [8]: 29%; Activity [9]: 7.2%; Activity [10]: 9.9%; concentration at 0.25 h [15]: 130 ng/mL; Drug uptake (Plasma): < 0.1 µg/mL; Activity [11]: Active; Activity [13]: 53%
12 | COc1cccc(C(=O)NCCN2CCN(c3ccc(C#N)cc3)CC2)c1 | 27 | – | 63.9 | – | 0 | –
